Data as given in ChEMBL document CHEMBL1121893, “N-Aralkyl substitution of 2-amino-5,6- and -6,7-dihydroxy-1,2,3,4-tetrahydronaphthalenes. 1. Cardiac and pressor/depressor activities” (J Med Chem, 1981).
Calls of active or inactive are those of the source. The rule behind the calls is not given here.

Assays:
Cavia porcellus [1] = organism: Cavia porcellus; test: Compound was tested for or relative intrinsic activity in guinea pig isolated atrium left atria; type: functional, Cardiac atrium
Summary of the method: (§1)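 Isolated guinea pig left and right atria, field stimulated with 5 ms pulses and allowed to stabilise 60 min with periodic washing. An isoproterenol cumulative concentration-response curve was run first, tissues washed, then a cumulative curve with the test compound. Force was read in both atria and rate in right atria. Intrinsic activity = maximal response ÷ isoproterenol maximum. EC20 was given where EC50 was not reached. Means ± SE.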

Canis familiaris [2] = organism: Canis familiaris; test: Ionotropic selectivity expressed as change in heart rate for 100 percent increase in right ventricular contractile force in dogs; type: functional, Canis lupus familiaris
Summary of the method: (§2)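 Mongrel dogs of either sex, anesthetized with pentobarbital sodium (30 mg/kg iv) and ventilated. Femoral-artery blood pressure, heart rate and right ventricular contractile force were recorded, the force by strain gauge with the muscle stretched to 140% of in situ length. After 30 min equilibration, iv bolus doses in saline with 0.5 mg/mL bisulfite were doubled until contractile force rose 100%. Peak responses were taken.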

Canis familiaris [3] = organism: Canis familiaris; test: Cardioselectivity expressed as change in blood pressure for 100% increase in right ventricular contractile force in dogs; type: functional, Canis lupus familiaris; summary of the method: as §2
Canis familiaris [4] = organism: Canis familiaris; test: Cardioselectivity expressed as change in blood pressure for 50% increase in right ventricular contractile force in dogs; type: functional, Canis lupus familiaris
Summary of the method: (§3)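 Mongrel dogs of either sex, pentobarbital sodium anaesthesia (30 mg/kg iv, supplemented as needed), ventilated. Femoral arterial BP recorded, drugs given into a forelimb vein as iv boluses in saline with 0.5 mg/mL sodium bisulfite. Right ventricular CF measured by Walton-Brodie strain gauge. Peak response taken per dose, doses raised in 2-fold steps until CF rose 100%. HR and BP changes read at 50% and 100% CF increase. Means ± SEM.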

Cavia porcellus [5] = organism: Cavia porcellus; test: Compound was tested for relative intrinsic activity in guinea pig isolated atrium right atria; type: functional, Cardiac atrium; summary of the method: as §1
Canis familiaris [6] = organism: Canis familiaris; test: Inotropic potency expressed as 50 percent increase in right ventricular contractile force in dogs; type: functional, Canis lupus familiaris, Heart right ventricle; summary of the method: as §3
Cavia porcellus [7] = organism: Cavia porcellus; test: (§4) Effective concentration for increasing potency force in guinea pig isolated left atria; type: functional; summary of the method: as §1
Canis familiaris [8] = organism: Canis familiaris; test: Ionotropic selectivity expressed as change in heart rate for 50 percent increase in right ventricular contractile force in dogs; type: functional, Canis lupus familiaris; summary of the method: as §3
Canis familiaris [9] = organism: Canis familiaris; test: Inotropic potency expressed as 100 percent increase in right ventricular contractile force in dogs; type: functional, Canis lupus familiaris, Heart right ventricle; summary of the method: as §2
Cavia porcellus [10] = organism: Cavia porcellus; test: (§5) Effective concentration for increasing potency rate in guinea pig isolated right atria; type: functional; summary of the method: as §1
Cavia porcellus [11] = organism: Cavia porcellus; test: as §4; type: functional; remark: listed apart in the source
Cavia porcellus [12] = organism: Cavia porcellus; test: Effective concentration for increasing potency in guinea pig isolated right atria; type: functional; summary of the method: as §1
Canis familiaris [13] = organism: Canis familiaris; test: Cardioselectivity expressed as change in blood pressure for 100% increase in right ventricular contractile force in dogs; CF(100) levels not obtained; type: functional, organism-based; conditions: Canis lupus familiaris; summary of the method: as §3
Canis familiaris [14] = organism: Canis familiaris; test: Inotropic potency expressed as 100 percent increase in right ventricular contractile force in dogs; CF(100) levels not obtained; type: functional, organism-based; conditions: Canis lupus familiaris; Heart right ventricle; summary of the method: as §3
Canis familiaris [15] = organism: Canis familiaris; test: Ionotropic selectivity expressed as change in heart rate for 100 percent increase in right ventricular contractile force in dogs; CF(100) levels not obtained; type: functional, organism-based; conditions: Canis lupus familiaris; summary of the method: as §3
[16] = Percentage increase in contractile force was determined by the effect of DMI (desmethylimipramine, 1 mg/kg, iv) at 50 ug/kg
Canis familiaris [17] = organism: Canis familiaris; test: Inotropic potency expressed as 100 percent increase in right ventricular contractile force in dogs; CF(100) levels not obtained; CF(100) levels not obtained; type: functional, organism-based; conditions: Canis lupus familiaris; Heart right ventricle; summary of the method: as §3
Canis familiaris [18] = organism: Canis familiaris; test: Cardioselectivity expressed as change in blood pressure for 100% increase in right ventricular contractile force in dogs; CF(100) level not obtained; type: functional, organism-based; conditions: Canis lupus familiaris; summary of the method: as §3
Canis familiaris [19] = organism: Canis familiaris; test: Ionotropic selectivity expressed as change in heart rate for 100 percent increase in right ventricular contractile force in dogs; CF(100) level not obtained; type: functional, organism-based; conditions: Canis lupus familiaris; summary of the method: as §3
Canis familiaris [20] = organism: Canis familiaris; test: Inotropic potency expressed as 100 percent increase in right ventricular contractile force in dogs; CF(100) level not obtained; type: functional, organism-based; conditions: Canis lupus familiaris; Heart right ventricle; summary of the method: as §3
Cavia porcellus [21] = organism: Cavia porcellus; test: as §5; type: functional; remark: listed apart in the source
Summary of the method: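 Isolated atria were stabilized 60 min with periodic washing. A cumulative isoproterenol concentration-response curve was run, then washed out. A cumulative curve with the test compound followed. The EC50 was derived, or EC20 where 50% was not reached. Intrinsic activity is the maximal response relative to isoproterenol maximum.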

CC(CCc1ccc(O)cc1)NCCc1ccc(O)c(O)c1 (centres undefined) [DOBUTAMINE]
RIA (Cavia porcellus [1]): 1.12
HR (Canis familiaris [2]): 17 beats min-1
BP (Canis familiaris [3]): 4 mmHg
BP (Canis familiaris [4]): 3 mmHg
RIA (Cavia porcellus [5]): 0.9
Potency (Canis familiaris [6]): 4.1 nM/kg
EC50 (Cavia porcellus [7]): 150 nM
HR (Canis familiaris [8]): 3 beats min-1
Potency (Canis familiaris [9]): 13.2 nM/kg
EC50 (Cavia porcellus [10]): 470 nM

CC(Cc1ccc(O)c(O)c1)NC1CCc2c(ccc(O)c2O)C1 (centres undefined)
RIA (Cavia porcellus [1]): 1.02
HR (Canis familiaris [2]): 40 beats min-1
BP (Canis familiaris [3]): -54 mmHg
BP (Canis familiaris [4]): -42 mmHg
RIA (Cavia porcellus [5]): 0.87
Potency (Canis familiaris [6]): 7.2 nM/kg
EC50 (Cavia porcellus [7]): 250 nM
HR (Canis familiaris [8]): 26 beats min-1
Potency (Canis familiaris [9]): 20.1 nM/kg
EC50 (Cavia porcellus [10]): 160 nM

CC(CCc1ccc(O)cc1)NC1CCc2c(ccc(O)c2O)C1 (centres undefined)
RIA (Cavia porcellus [1]): 1.11
HR (Canis familiaris [2]): 41 beats min-1
BP (Canis familiaris [3]): -61 mmHg
BP (Canis familiaris [4]): -51 mmHg
RIA (Cavia porcellus [5]): 0.78
Potency (Canis familiaris [6]): 27.7 nM/kg
EC50 (Cavia porcellus [7]): 730 nM
HR (Canis familiaris [8]): 20 beats min-1
Potency (Canis familiaris [9]): 196 nM/kg
EC50 (Cavia porcellus [10]): 1800 nM

CC(CCc1ccc(O)cc1)NC1CCc2cc(O)c(O)cc2C1 (centres undefined)
EC20 (Cavia porcellus [11]): 2.7 µM
RIA (Cavia porcellus [1]): 0.38
HR (Canis familiaris [2]): 19 beats min-1
BP (Canis familiaris [3]): 60 mmHg
BP (Canis familiaris [4]): 13 mmHg
RIA (Cavia porcellus [5]): 0.15
Potency (Canis familiaris [6]): 140 nM/kg
EC20 (Cavia porcellus [12]): > 110 µM
HR (Canis familiaris [8]): -3 beats min-1
Potency (Canis familiaris [9]): 410 nM/kg

CC(C)NC1CCc2c(ccc(O)c2O)C1 (centres undefined)
RIA (Cavia porcellus [1]): 1.16
BP (Canis familiaris [4]): -66 mmHg
RIA (Cavia porcellus [5]): 0.55
BP (Canis familiaris [13]): CF(100) levels not obtained
Potency (Canis familiaris [14]): CF(100) levels not obtained
Potency (Canis familiaris [6]): 110 nM/kg
EC50 (Cavia porcellus [7]): 21000 nM
HR (Canis familiaris [8]): 20 beats min-1
HR (Canis familiaris [15]): CF(100) levels not obtained
EC50 (Cavia porcellus [10]): 1700 nM

NC1CCc2c(ccc(O)c2O)C1 (centres undefined)
RIA (Cavia porcellus [1]): 1.05
BP (Canis familiaris [4]): 41 mmHg
RIA (Cavia porcellus [5]): 0.69
BP (Canis familiaris [13]): inactive
Potency (Canis familiaris [6]): 410 nM/kg
EC50 (Cavia porcellus [7]): 4400 nM
Increase [16]: 18%
HR (Canis familiaris [8]): 11 beats min-1
HR (Canis familiaris [15]): inactive
Potency (Canis familiaris [17]): inactive
EC50 (Cavia porcellus [10]): 38000 nM

CC(Cc1ccc(O)c(O)c1)NC1CCc2cc(O)c(O)cc2C1 (centres undefined)
RIA (Cavia porcellus [1]): 0.95
HR (Canis familiaris [2]): 4 beats min-1
BP (Canis familiaris [4]): -39 mmHg
RIA (Cavia porcellus [5]): 0.69
Potency (Canis familiaris [6]): 11.4 nM/kg
EC50 (Cavia porcellus [7]): 280 nM
EC50 (Cavia porcellus [12]): 2.2 µM
HR (Canis familiaris [8]): -5 beats min-1
Potency (Canis familiaris [9]): 27 nM/kg

CC(C)NC1CCc2cc(O)c(O)cc2C1 (centres undefined)
RIA (Cavia porcellus [1]): 0.78
BP (Canis familiaris [4]): 46 mmHg
RIA (Cavia porcellus [5]): 0.24
BP (Canis familiaris [18]): CF(100) level not obtained
Potency (Canis familiaris [6]): 1560 nM/kg
EC50 (Cavia porcellus [7]): 49000 nM
EC20 (Cavia porcellus [12]): 200 µM
HR (Canis familiaris [19]): CF(100) level not obtained
HR (Canis familiaris [8]): 9 beats min-1
Potency (Canis familiaris [20]): CF(100) level not obtained

Oc1cc2c(cc1O)CC(NC1CCc3cc(O)c(O)cc3C1)CC2 (centres undefined)
EC20 (Cavia porcellus [11]): 2.4 µM
RIA (Cavia porcellus [1]): 0.38
HR (Canis familiaris [2]): 62 beats min-1
BP (Canis familiaris [3]): 84 mmHg
EC20 (Cavia porcellus [21]): > 110 µM
BP (Canis familiaris [4]): 78 mmHg
RIA (Cavia porcellus [5]): 0.08
Potency (Canis familiaris [6]): 961 nM/kg
HR (Canis familiaris [8]): 31 beats min-1
Potency (Canis familiaris [9]): 2650 nM/kg

CC(CCc1ccc(O)c(O)c1)NC1CCc2cc(O)c(O)cc2C1 (centres undefined)
HR (Canis familiaris [2]): 45 beats min-1
BP (Canis familiaris [3]): -11 mmHg
BP (Canis familiaris [4]): -36 mmHg
RIA (Cavia porcellus [5]): 0.35
Potency (Canis familiaris [6]): 24.6 nM/kg
HR (Canis familiaris [8]): 20 beats min-1
Potency (Canis familiaris [9]): 109 nM/kg
EC50 (Cavia porcellus [10]): 1200 nM

CC(C)NCC(O)c1ccc(O)c(O)c1 (centres undefined) [ISOPROTERENOL]
RIA (Cavia porcellus [1]): 1
HR (Canis familiaris [2]): 35 beats min-1
BP (Canis familiaris [3]): -27 mmHg
BP (Canis familiaris [4]): -17 mmHg
RIA (Cavia porcellus [5]): 1
Potency (Canis familiaris [6]): 0.11 nM/kg
EC50 (Cavia porcellus [7]): 3.2 nM
HR (Canis familiaris [8]): 13 beats min-1
Potency (Canis familiaris [9]): 0.35 nM/kg
EC50 (Cavia porcellus [10]): 6.2 nM

NC1CCc2cc(O)c(O)cc2C1 (centres undefined)
RIA (Cavia porcellus [1]): 1.06
HR (Canis familiaris [2]): 21 beats min-1
BP (Canis familiaris [3]): 61 mmHg
BP (Canis familiaris [4]): 29 mmHg
RIA (Cavia porcellus [5]): 0.61
Potency (Canis familiaris [6]): 173 nM/kg
EC50 (Cavia porcellus [7]): 2500 nM
Increase [16]: 5%
HR (Canis familiaris [8]): -12 beats min-1
Potency (Canis familiaris [9]): 457 nM/kg
EC50 (Cavia porcellus [10]): 33000 nM

NCCc1ccc(O)c(O)c1 [DOPAMINE]
RIA (Cavia porcellus [1]): 1.15
HR (Canis familiaris [2]): 12 beats min-1
BP (Canis familiaris [3]): -5 mmHg
BP (Canis familiaris [4]): -15 mmHg
RIA (Cavia porcellus [5]): 1
Potency (Canis familiaris [6]): 58.1 nM/kg
EC50 (Cavia porcellus [7]): 1700 nM
HR (Canis familiaris [8]): 5 beats min-1
Potency (Canis familiaris [9]): 125 nM/kg
EC50 (Cavia porcellus [10]): 1500 nM

Oc1ccc(CCNC2CCc3cc(O)c(O)cc3C2)cc1O (centres undefined)
RIA (Cavia porcellus [1]): 0.84
HR (Canis familiaris [2]): 30 beats min-1
BP (Canis familiaris [3]): 72 mmHg
BP (Canis familiaris [4]): 50 mmHg
RIA (Cavia porcellus [5]): 0.67
Potency (Canis familiaris [6]): 85 nM/kg
EC50 (Cavia porcellus [7]): 1500 nM
EC50 (Cavia porcellus [12]): 16 µM
HR (Canis familiaris [8]): 11 beats min-1
Potency (Canis familiaris [9]): 189 nM/kg
